Test results as given in ChEMBL document CHEMBL4346663, “N-Cinnamoylanthranilates as human TRPA1 modulators: Structure-activity relationships and channel binding sites” (Eur J Med Chem, 2019).
Active and inactive are the calls of the source. The rule behind the calls is not given here.

Experiments:
[1] = molecular target: T1, Transient receptor potential cation channel subfamily A member 1 (Homo sapiens, UniProt O75762); assay: Antagonist activity at human TRPA1 expressed in HEK293 cells assessed as inhibition of CA-induced increase in calcium influx incubated for 10 mins prior to CA addition by Fluo-4-AM dye based fluorescence assayy; assay type: cell-based
T1 sequence (O75762 whole entry): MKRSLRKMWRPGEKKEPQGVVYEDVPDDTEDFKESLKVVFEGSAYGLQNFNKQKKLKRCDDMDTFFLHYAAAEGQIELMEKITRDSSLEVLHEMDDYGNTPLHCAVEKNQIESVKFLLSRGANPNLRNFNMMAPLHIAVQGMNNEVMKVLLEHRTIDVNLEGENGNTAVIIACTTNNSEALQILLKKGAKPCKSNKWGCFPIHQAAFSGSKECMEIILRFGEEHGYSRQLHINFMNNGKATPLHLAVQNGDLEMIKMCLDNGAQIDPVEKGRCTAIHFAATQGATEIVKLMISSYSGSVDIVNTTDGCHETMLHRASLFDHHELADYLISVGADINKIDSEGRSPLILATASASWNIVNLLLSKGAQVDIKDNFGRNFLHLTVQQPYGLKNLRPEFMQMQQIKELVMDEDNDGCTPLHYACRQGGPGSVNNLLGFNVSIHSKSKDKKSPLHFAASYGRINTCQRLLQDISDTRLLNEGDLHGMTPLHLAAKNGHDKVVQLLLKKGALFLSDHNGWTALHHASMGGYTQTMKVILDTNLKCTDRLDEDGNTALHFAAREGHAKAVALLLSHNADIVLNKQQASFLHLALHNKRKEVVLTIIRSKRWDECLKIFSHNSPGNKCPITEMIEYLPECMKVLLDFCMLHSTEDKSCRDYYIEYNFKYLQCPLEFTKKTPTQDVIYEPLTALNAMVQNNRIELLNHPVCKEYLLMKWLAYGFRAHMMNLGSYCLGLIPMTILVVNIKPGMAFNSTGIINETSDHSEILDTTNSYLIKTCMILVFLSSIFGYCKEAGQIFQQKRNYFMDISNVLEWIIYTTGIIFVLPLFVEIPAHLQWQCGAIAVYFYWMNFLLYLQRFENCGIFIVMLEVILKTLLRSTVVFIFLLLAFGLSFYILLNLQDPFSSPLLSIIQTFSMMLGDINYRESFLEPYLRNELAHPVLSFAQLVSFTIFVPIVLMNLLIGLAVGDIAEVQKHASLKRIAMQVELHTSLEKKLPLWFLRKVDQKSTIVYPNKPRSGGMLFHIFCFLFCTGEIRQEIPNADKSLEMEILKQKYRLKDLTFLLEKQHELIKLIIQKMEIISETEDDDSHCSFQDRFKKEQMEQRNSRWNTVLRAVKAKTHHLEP

[2] = molecular target: T1, Transient receptor potential cation channel subfamily A member 1; assay: Agonist activity at human TRPA1 expressed in HEK293 cells assessed as increase in calcium influx by Fluo-4-AM dye based fluorescence assay; assay type: cell-based; conditions: read-out: EC50
In short: (§1)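 Stably transfected hTRPA1- or hTRPM8-HEK293 cells on poly-D-lysine plates for 48 h, loaded with Fluo-4AM (2 µM, 45 min, dark, room temperature), in isotonic HEPES buffer pH 7.4. FlexStation 240 s run: 20 s baseline, compound added, calcimycin added at 180 s. ΔRFU expressed as % calcimycin, DMSO-subtracted. Screening N = 3. Dose-response curves fitted for logEC50 (N = 3 in duplicate or triplicate).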

[3] = molecular target: T2, Transient receptor potential cation channel subfamily M member 8 (Homo sapiens, UniProt Q7Z2W7); assay: Antagonist activity at human TRPM8 expressed in HEK293 cells assessed as inhibition in WS5-induced increase in calcium influx incubated for 10 mins prior to WS5 challenge by Fluo-4-AM dye based fluorescence assay; assay type: cell-based
In short: (§2)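 hTRPM8-HEK293 cells loaded with Fluo-4AM (2 µM, 45 min). Test compound pre-incubated 10 min before WS5 standard agonist. FlexStation fluorescence at 485/538 nm. ΔRFU given as % of WS5 response after DMSO vehicle subtraction. N = 3. IC50 from dose-response curves.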
Target sequence in this assay (Q7Z2W7 whole entry): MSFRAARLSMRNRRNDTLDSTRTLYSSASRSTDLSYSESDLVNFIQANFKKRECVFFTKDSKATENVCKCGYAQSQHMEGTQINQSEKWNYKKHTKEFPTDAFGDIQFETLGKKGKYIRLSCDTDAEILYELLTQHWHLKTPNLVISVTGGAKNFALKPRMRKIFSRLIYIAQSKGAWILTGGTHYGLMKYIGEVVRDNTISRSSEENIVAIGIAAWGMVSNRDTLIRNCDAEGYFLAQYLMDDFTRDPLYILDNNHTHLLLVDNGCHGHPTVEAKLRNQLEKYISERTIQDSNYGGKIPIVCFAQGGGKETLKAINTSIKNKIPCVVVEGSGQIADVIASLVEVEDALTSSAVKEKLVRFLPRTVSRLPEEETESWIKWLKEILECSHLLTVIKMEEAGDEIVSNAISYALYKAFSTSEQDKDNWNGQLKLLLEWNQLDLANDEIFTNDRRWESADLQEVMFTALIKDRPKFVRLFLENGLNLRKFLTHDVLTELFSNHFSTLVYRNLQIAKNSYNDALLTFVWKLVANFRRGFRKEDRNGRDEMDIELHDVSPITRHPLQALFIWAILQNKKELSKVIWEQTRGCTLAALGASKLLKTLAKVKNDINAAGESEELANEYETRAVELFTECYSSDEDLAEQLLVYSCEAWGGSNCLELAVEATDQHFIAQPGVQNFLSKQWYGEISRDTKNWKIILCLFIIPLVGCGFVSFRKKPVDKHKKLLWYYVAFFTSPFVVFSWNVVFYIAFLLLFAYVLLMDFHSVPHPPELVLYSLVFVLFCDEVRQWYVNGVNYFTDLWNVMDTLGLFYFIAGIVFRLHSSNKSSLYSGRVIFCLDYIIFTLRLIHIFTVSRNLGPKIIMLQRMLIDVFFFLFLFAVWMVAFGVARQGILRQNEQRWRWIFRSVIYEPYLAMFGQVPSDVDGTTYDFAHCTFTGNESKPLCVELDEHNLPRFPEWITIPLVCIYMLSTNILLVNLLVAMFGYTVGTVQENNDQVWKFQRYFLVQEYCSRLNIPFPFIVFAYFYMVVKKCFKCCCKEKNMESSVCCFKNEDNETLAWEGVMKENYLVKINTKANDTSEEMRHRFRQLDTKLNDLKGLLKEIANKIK

[4] = molecular target: T2, Transient receptor potential cation channel subfamily M member 8; assay: Antagonist activity at human TRPM8 expressed in HEK293 cells assessed as increase in calcium influx at 100 uM incubated for 10 mins prior to WS5 challenge by Fluo-4-AM dye based fluorescence assay relative to WS5; assay type: cell-based; parameters: scale not given: the % may be the effect or the level left; in short: as §2
Target sequence in this assay (Q7Z2W7 whole entry, looked up): as the sequence (Q7Z2W7 whole entry) above

[5] = Dissociation constant, pKa of the compound at pH 7.4; assay type: physicochemical
[6] = molecular target: T1, Transient receptor potential cation channel subfamily A member 1; assay: Reversible desensitizing activity at human TRPA1 expressed in HEK293 cells assessed as CA-induced increase in Ca2+ influx upto 10 uM pretreated with compound followed by drug wash-out and CA challenge by Fluo-4-AM dye based fluorescence assay; assay type: cell-based
In short: (§3)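 hTRPA1-HEK293 cells loaded with Fluo-4AM were pre-incubated with compound, then washed and resuspended in fresh assay buffer. The response to cinnamaldehyde (30 µM) was then measured by FlexStation calcium fluorescence.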

[7] = molecular target: T2, Transient receptor potential cation channel subfamily M member 8; assay: Agonist activity at human TRPM8 expressed in HEK293 cells assessed as increase in calcium influx at 30 uM by Fluo-4-AM dye based fluorescence assay relative to calcimycin; assay type: cell-based; in short: as §1
Target sequence in this assay (Q7Z2W7 whole entry, looked up): as the sequence (Q7Z2W7 whole entry) above

[8] = molecular target: T1, Transient receptor potential cation channel subfamily A member 1; assay: Irreversible desensitizing activity at human TRPA1 expressed in HEK293 cells assessed as CA-induced increase in Ca2+ influx at >30 uM pretreated with compound followed by drug wash-out and CA challenge by Fluo-4-AM dye based fluorescence assay; assay type: cell-based; in short: as §3
[9] = molecular target: T1, Transient receptor potential cation channel subfamily A member 1; assay: Agonist activity at human TRPA1 expressed in HEK293 cells assessed as increase in calcium influx at 30 uM by Fluo-4-AM dye based fluorescence assay relative to calcimycin; assay type: cell-based; in short: as §1
[10] = molecular target: T1, Transient receptor potential cation channel subfamily A member 1; assay: Modulating activity at human TRPA1 expressed in HEK293 cells assessed as desensitization of CA-induced increase in Ca2+ influx at 10 uM measured within 10 mins by Fluo-4-AM dye based fluorescence assay; assay type: cell-based
In short: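 hTRPA1-HEK293 cells with Fluo-4AM. Real-time fluorescence recorded for 10 min after compound addition (10 µM), followed by challenge with cinnamaldehyde (30 µM) to assess desensitization of the agonist response.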

[11] = molecular target: T2, Transient receptor potential cation channel subfamily M member 8; assay: Agonist activity at human TRPM8 expressed in HEK293 cells assessed as increase in calcium influx at 100 uM by Fluo-4-AM dye based fluorescence assay relative to calcimycin; assay type: cell-based; in short: as §1
Target sequence in this assay (Q7Z2W7 whole entry, looked up): as the sequence (Q7Z2W7 whole entry) above

[12] = molecular target: T1, Transient receptor potential cation channel subfamily A member 1; assay: Antagonist activity at human TRPA1 expressed in HEK293 cells assessed as increase in calcium influx at 100 uM incubated for 10 mins prior to CA addition by Fluo-4-AM dye based fluorescence assay relative to CA; assay type: cell-based; parameters: scale not given: the % may be the effect or the level left
In short: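 hTRPA1-HEK293 cells loaded with Fluo-4AM (2 µM). Compound pre-incubated 10 min, then cinnamaldehyde standard agonist added. FlexStation read, ex 485/em 538 nm. ΔRFU normalized to the CA response set at 100 % after DMSO vehicle subtraction. N = 3. logIC50 taken from dose-response fits.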

[13] = molecular target: T1, Transient receptor potential cation channel subfamily A member 1; assay: Reversible desensitizing activity at human TRPA1 expressed in HEK293 cells assessed as CA-induced increase in Ca2+ influx up to 30 uM pretreated with compound followed by drug wash-out and CA challenge by Fluo-4-AM dye based fluorescence assay; assay type: cell-based; in short: as §3
Cavia porcellus [14] = organism: Cavia porcellus; assay: Agonist activity at TRPA1 in Dunkin-Hartley guinea pig vagus nerve assessed as activation of vagus nerve by measuring depolarization at 300 uM […]
In short: (§4)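 Isolated vagus nerves from male Dunkin-Hartley guinea pigs (300-400 g, eight animals). Compound DMSO stocks diluted 1000× in Krebs-Henseleit buffer. Viability checked with capsaicin (1 µM) at the start and acrolein (300 µM) at the end. Single non-cumulative concentrations applied for 2 min each, with KH wash to baseline between them. DMSO vehicle run alike. Depolarization recorded in mV.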

Cavia porcellus [15] = organism: Cavia porcellus; assay: Antagonist activity at TRPA1 in Dunkin-Hartley guinea pig vagus nerve assessed as inhibition of ACR-stimulated vagus nerve by measuring depolarization at 300 uM incubated for 10 mins followed by ACR stimulation for 140 secs […]
In short: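 Guinea pig vagus nerve (male Dunkin-Hartley) in Krebs-Henseleit buffer; compound from DMSO stock diluted 1000×. Two control acrolein (300 µM, 2 min) responses, each washed to baseline. Then 10 min compound pretreatment and re-stimulation with acrolein 300 µM for 2 min 20 s. After washout, a recovery acrolein response was taken. Depolarization recorded in mV.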

[16] = test system: Transient receptor potential cation channel subfamily A member 1 (Homo sapiens), O75762 [F909A]; assay: Antagonist activity at human TRPA1 Phe909Ala mutant expressed in HEK293 cells assessed as Ca2+ influx at 100 uM by fluorescence assay; assay type: cell-based
Sequence of Transient receptor potential cation channel subfamily A member 1 (Homo sapiens), O75762 [F909A] (O75762 whole entry F909A): as the sequence (O75762 whole entry) above, with F909A counted along it
In short: (§5)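 hTRPA1 F909A or F944A mutant HEK293 stable clones, loaded with Fluo-4AM (2 µM, 45 min, room temperature). Compound pre-incubated 10 min before the standard agonist was added. FlexStation fluorescence (485/538 nm). ΔRFU normalized to the standard agonist response set at 100 %, after DMSO vehicle subtraction.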

[17] = test system: Transient receptor potential cation channel subfamily A member 1 (Homo sapiens), O75762 [F944A]; assay: Antagonist activity at human TRPA1 Phe944Ala mutant expressed in HEK293 cells assessed as Ca2+ influx at 100 uM by fluorescence assay; assay type: cell-based; in short: as §5
Sequence of Transient receptor potential cation channel subfamily A member 1 (Homo sapiens), O75762 [F944A] (O75762 whole entry F944A): as the sequence (O75762 whole entry) above, with F944A counted along it

[18] = molecular target: T2, Transient receptor potential cation channel subfamily M member 8; assay: Agonist activity at human TRPM8 expressed in HEK293 cells assessed as increase in calcium influx at 3 uM by Fluo-4-AM dye based fluorescence assay relative to calcimycin; assay type: cell-based; in short: as §1
Target sequence in this assay (Q7Z2W7 whole entry, looked up): as the sequence (Q7Z2W7 whole entry) above

[19] = test system: Transient receptor potential cation channel subfamily A member 1 (Homo sapiens), O75762 [F909A]; assay: Agonist activity at human TRPA1 Phe909Ala mutant expressed in HEK293 cells assessed as Ca2+ influx at 30 uM by fluorescence assay; assay type: cell-based
In short: (§6)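 HEK293 cells stably expressing hTRPA1 point mutants (C621A, F909A or F944A), single-cell cloned under G418 selection. Cells plated on poly-D-lysine for 48 h, loaded with Fluo-4AM 2 µM for 45 min at room temperature. FlexStation read (ex 485/em 538 nm): 20 s baseline, compound added, calcimycin added at 180 s. Response expressed as % calcimycin from ΔRFU, vehicle-subtracted, and compared with wild-type hTRPA1 cells.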

[20] = molecular target: T2, Transient receptor potential cation channel subfamily M member 8; assay: Antagonist activity at human TRPM8 expressed in HEK293 cells assessed as increase in calcium influx at 30 uM incubated for 10 mins prior to WS5 challenge by Fluo-4-AM dye based fluorescence assay relative to WS5; assay type: cell-based; parameters: scale not given: the % may be the effect or the level left; in short: as §2
Target sequence in this assay (Q7Z2W7 whole entry, looked up): as the sequence (Q7Z2W7 whole entry) above

[21] = molecular target: T1, Transient receptor potential cation channel subfamily A member 1; assay: Antagonist activity at human TRPA1 expressed in HEK293 cells assessed as increase in calcium influx at 3 uM incubated for 10 mins prior to CA challenge by Fluo-4-AM dye based fluorescence assay […]; assay type: cell-based
[22] = test system: Transient receptor potential cation channel subfamily A member 1 (Homo sapiens), O75762 [F944A]; assay: Agonist activity at human TRPA1 Phe944Ala mutant expressed in HEK293 cells assessed as Ca2+ influx at 30 uM by fluorescence assay; assay type: cell-based; in short: as §6
[23] = molecular target: Transient receptor potential cation channel subfamily A member 1 (Mus musculus, UniProt Q8BLA8); assay: Agonist activity at mouse TRPA1 expressed in CHO cells assessed as increase in calcium influx by patch clamp electrophysiology method; assay type: cell-based
Sequence of Transient receptor potential cation channel subfamily A member 1 (Mus musculus, UniProt Q8BLA8) (Q8BLA8 whole entry): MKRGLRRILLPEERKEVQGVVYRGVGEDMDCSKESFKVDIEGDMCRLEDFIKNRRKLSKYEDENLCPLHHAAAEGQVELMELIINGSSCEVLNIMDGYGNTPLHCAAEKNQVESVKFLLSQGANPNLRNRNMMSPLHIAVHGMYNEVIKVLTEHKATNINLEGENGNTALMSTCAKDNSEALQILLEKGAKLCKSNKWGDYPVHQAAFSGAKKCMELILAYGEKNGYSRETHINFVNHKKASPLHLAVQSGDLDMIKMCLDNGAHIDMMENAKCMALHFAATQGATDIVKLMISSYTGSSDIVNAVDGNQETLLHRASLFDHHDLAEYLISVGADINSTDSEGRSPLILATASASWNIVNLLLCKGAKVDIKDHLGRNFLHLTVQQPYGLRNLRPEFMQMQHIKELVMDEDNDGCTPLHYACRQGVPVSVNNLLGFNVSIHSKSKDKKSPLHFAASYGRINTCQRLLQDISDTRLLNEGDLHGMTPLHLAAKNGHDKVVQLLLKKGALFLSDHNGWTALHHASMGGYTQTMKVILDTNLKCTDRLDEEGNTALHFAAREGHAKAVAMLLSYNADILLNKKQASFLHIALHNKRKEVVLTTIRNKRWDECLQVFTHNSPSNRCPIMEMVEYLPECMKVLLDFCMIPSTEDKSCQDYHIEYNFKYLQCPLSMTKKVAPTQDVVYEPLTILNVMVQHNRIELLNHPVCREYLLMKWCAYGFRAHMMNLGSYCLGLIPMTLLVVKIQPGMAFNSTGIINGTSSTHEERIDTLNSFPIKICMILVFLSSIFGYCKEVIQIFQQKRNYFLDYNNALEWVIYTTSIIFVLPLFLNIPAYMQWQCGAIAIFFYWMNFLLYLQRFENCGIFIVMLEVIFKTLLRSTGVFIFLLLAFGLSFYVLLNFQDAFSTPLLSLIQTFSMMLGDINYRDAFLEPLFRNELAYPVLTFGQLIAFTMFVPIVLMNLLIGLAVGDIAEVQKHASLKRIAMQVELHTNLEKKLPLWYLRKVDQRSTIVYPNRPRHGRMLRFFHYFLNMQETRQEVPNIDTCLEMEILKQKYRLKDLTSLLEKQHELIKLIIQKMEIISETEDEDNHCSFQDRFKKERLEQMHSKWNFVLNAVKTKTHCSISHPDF

[24] = test system: Transient receptor potential cation channel subfamily A member 1 (Homo sapiens), O75762 [F909A]; assay: Agonist activity at human TRPA1 Phe909Ala mutant expressed in HEK293 cells assessed as Ca2+ influx at 100 uM by fluorescence assay; assay type: cell-based
In short: (§7)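 HEK293 cells stably expressing hTRPA1 point mutants, made by FuGENE 6 transfection, G418 (0.5 mg ml-1) selection and single-cell cloning, grown in DMEM with 25 mM HEPES, 10% FBS and geneticin. Ca2+ influx was read by Fluo dye fluorescence at room temperature, with calcimycin added at the end. Response was ΔRFU as % of calcimycin, with the DMSO vehicle subtracted.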

[25] = test system: Transient receptor potential cation channel subfamily A member 1 (Homo sapiens), O75762 [C621A]; assay: Agonist activity at human TRPA1 […] mutant expressed in HEK293 cells assessed as Ca2+ influx at 100 uM by fluorescence assay; assay type: cell-based
Sequence of Transient receptor potential cation channel subfamily A member 1 (Homo sapiens), O75762 [C621A] (O75762 whole entry C621A): as the sequence (O75762 whole entry) above, with C621A counted along it

[26] = test system: Transient receptor potential cation channel subfamily A member 1 (Homo sapiens), O75762 [F944A]; assay: Agonist activity at human TRPA1 Phe944Ala mutant expressed in HEK293 cells assessed as Ca2+ influx at 100 uM by fluorescence assay; assay type: cell-based; in short: as §7
Cavia porcellus [27] = organism: Cavia porcellus; assay: Agonist activity at TRPA1 in Dunkin-Hartley guinea pig vagus nerve assessed as activation of vagus nerve by measuring depolarization at 100 uM […]; in short: as §4
[28] = test system: Transient receptor potential cation channel subfamily A member 1 (Homo sapiens), O75762 [F909A]; assay: Agonist activity at human TRPA1 Phe909Ala mutant expressed in HEK293 cells assessed as Ca2+ influx […] fluorescence assay; assay type: cell-based; in short: as §6

| Structure (SMILES) | IC50 [1] | EC50 [2] | Activity [4] | pKa [5] | Activity [7] | Activity [8] | Activity [9] | Activity [10] | Activity [11] | Activity [12] | further results |
| --- | --- | --- | --- | --- | --- | --- | --- | --- | --- | --- | --- |
| O=C(/C=C/c1ccc(Br)cc1)Nc1ccccc1C(=O)O | 9 µM | 12 µM | 35% | 3.4 | inactive | Active | 60% | Active | inactive | 6% | IC50 [3]: 59 µM; Activity [6]: Active |
| O=C(/C=C/c1ccccc1Cl)Nc1ccccc1C(=O)O | 11 µM | 42 µM | 25% | 3.4 | inactive | Active | 44% | Active | inactive | 5% | Activity [13]: Active; IC50 [3]: 21 µM |
| O=C(/C=C/c1ccc(O)cc1)Nc1ccccc1C(=O)O | 43 µM | – | 70% | 3.5 | inactive | – | 1% | – | inactive | 35% | Activity (Cavia porcellus [14]): Active; inhibition (Cavia porcellus [15]): inactive; Activity [16]: inactive |
| O=C(NCc1ccc(Cl)cc1)[C@@H]1CCCN1S(=O)(=O)c1ccc(F)cc1 | 10 µM | – | – | – | – | – | – | – | – | – | Activity [17]: inactive; Activity [16]: inactive |
| COC(=O)c1ccccc1NC(=O)CCOc1ccccc1 | – | – | – | 11.9 | – | – | 45% | – | – | – | Activity [18]: inactive; Activity [19]: Active; Activity [20]: 12%; Activity [21]: inactive; Activity [22]: inactive |
| CC1CCC(C(C)C)C(O)C1 (stereo not given) [MENTHOL] | – | 30 µM | – | – | – | – | – | – | – | – | EC50 [23]: 95 µM; Activity [24]: inactive; Activity [25]: inactive; Activity [26]: inactive |
| O=C(/C=C/c1ccc(Cl)cc1)Nc1ccccc1C(=O)O | 4 µM | 10 µM | 40% | 3.4 | inactive | Active | 62% | Active | inactive | 7% | Activity [6]: Active; Activity (Cavia porcellus [27]): Active |
| O=C(/C=C/c1ccc(F)cc1)Nc1ccccc1C(=O)O | 26 µM | 30 µM | 61% | 3.4 | inactive | Active | 37% | Active | inactive | 13% | Activity [13]: Active |
| CN1CCC[C@H]1c1cccnc1 [NICOTINE] | – | 2 µM | – | – | – | – | – | – | – | – | EC50 [23]: 10 µM; Activity [28]: Active |
